Sampled rows, rich in hits. Any-hit rate of the full collection: about 2.3%.
PAX8 inh HTS = PAX8 transcriptional activity inhibition; RMG-I TPO-luciferase reporter, SteadyGlo, 24 h; AID 652154; inhibition, % at 12.6 µM; actives 1.2% (n = 360,000);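 active means mean replicate inhibition at least 60% with every replicate also reaching 60%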;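 further: luciferase light reporting Pax8 driven TPO promoter activity; plate controls were median of neutral control wells for no effect and mitoxantrone controls for full effect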
Rtt109 Vps75 = inhibitors of Candida albicans Rtt109/Vps75 histone acetyltransferase. Q5AAJ8. purified Rtt109/Vps75, ThioGlo CoA-SH fluorescence, 4 h. inhibition, % at 34.9 µM. actives 0.16% (n = 330,000). AID 540336;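 active means inhibition of at least 50% in every replicate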
Target sequence (Q5AAJ8 whole entry, looked up): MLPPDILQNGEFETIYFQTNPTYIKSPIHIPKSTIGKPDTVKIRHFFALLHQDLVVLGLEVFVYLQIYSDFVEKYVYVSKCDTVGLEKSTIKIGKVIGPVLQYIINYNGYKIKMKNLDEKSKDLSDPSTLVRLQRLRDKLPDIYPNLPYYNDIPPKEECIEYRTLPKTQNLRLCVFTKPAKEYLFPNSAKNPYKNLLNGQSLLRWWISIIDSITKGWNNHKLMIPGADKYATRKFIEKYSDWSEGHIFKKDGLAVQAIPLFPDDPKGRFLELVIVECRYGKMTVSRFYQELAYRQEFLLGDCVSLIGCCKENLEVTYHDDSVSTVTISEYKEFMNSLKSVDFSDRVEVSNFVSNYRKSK
N-glyco inh = blocks N-linked glycosylation in D54 reporter cells. D54 ERlucT glycosylation luciferase reporter, 24 h; percent of 100 nM tunicamycin response. reporter increase, % at 12.5 µM. actives 0.23% (n = 360,000);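 active means mean luciferase reporter signal, scaled so untreated is 0 and the glycosylation-blocking control 100, at or above a set limit in every replicate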;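 further: luciferase carries N-glycosylation sites so blocking glycosylation raises the light; 0% = median of neutral control wells and 100% = median of 100 nM tunicamycin wells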
Arrestin-AP2 inh = blocks beta-arrestin peptide binding to AP2 adaptin; actives 0.31% (n = 340,000); inhibition, % at 10 µM; AID 504490; FITC-arrestin peptide / GST-AP2 beads, flow cytometry; AP2 beta2 appendage carries R879A mutation;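 active means inhibition above a set limit, near 3 SD of compounds lacking own fluorescence, cut at about 54% in these data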;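 further: plate controls were DMSO wells for no effect and 5 µM unlabelled arrestin peptide for full effect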
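System: GST-AP2 R879A glutathione beads | Also added: FITC-arrestin peptide, 50 nM | Times: 12 min plus 1 h, RT | Signal: Bead flow cytometry, FITC channel | Buffer or medium: PBS with 0.05% Tween 20 and 0.1% BSA | Read-out basis: Percent drop in bead-associated FITC signal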
Env fusion inh = inhibitors of HIV Env-mediated cell fusion | HeLa-JRFL Env/CEM21 cell fusion, luciferase | inhibition, % at 12.3 µM | AID 651610 | actives 1.1% (n = 360,000);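 active means mean replicate inhibition score of at least 50 and every replicate individually at or above 50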;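 further: 0% = plate neutral controls and 100% = maraviroc near 300 nM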
PfHsp90 set2 = growth inhibition of yeast expressing Plasmodium Hsp90. actives 0.32% (n = 310,000). inhibition, % at 9.4 µM. S. cerevisiae expressing PfHsp90, BacTiter-Glo ATP, 48 h; yeast lacking PDR1 and PDR3 efflux regulators;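 active means every replicate shows inhibition above about 80%, whatever the replicate mean, limit read from the data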;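 further: 0% = DMSO neutral controls and 100% = 20 µM radicicol positive controls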
An asterisk follows results filed as active; i = inactive; ? = inconclusive; . = no result shown; [ ] = dose if it differs, or a comment.

SMILES	PAX8 inh HTS	Rtt109 Vps75	N-glyco inh	Arrestin-AP2 inh	Env fusion inh	PfHsp90 set2
COc1cc2cc(-c3ccc(O)cc3O)nc(C)c2cc1OC	-37	6	18	12	17	6
C[C@@]12C(=O)Nc3ccc(Br)cc3C(=O)N1[C@H]1c3ccccc3OC[C@@H]1[C@@H]2c1ccccc1	.	-2	27*	14	.	105*
O=C(Nc1ccccc1C(=O)Nc1nnc(C(F)(F)F)s1)c1ccccc1Cl	63*	0	-7	-18	18	-3
O=C(C[C@H]1C=C[C@H](NC(=O)Cc2cccnc2)[C@@H](CO)O1)Nc1ccc(-c2ccccc2)cc1	-20	.	.	.	.	.
COc1cccc(CN(C)C(=O)c2cccc(S(=O)(=O)N3CCN(c4ccccc4)CC3)c2)c1OC	23	15	-1	22	.	27
C[C@H](CO)N1C[C@H](C)[C@H](CN(C)Cc2cccc(F)c2)OCc2ccccc2-c2ccccc2C1=O	10	.	.	.	75*[16.7 µM]	.
C[C@H]1CN([C@@H](C)CO)S(=O)(=O)c2ccc(C3=CCCC3)cc2O[C@H]1CN(C)Cc1ccccc1	.	.	.	.	57*[16.7 µM]	.
O=C1C(N2CCOCC2)=C(n2nnc3ccccc32)C(=O)c2ccccc21	83*	15	-18	9	80*	38
COc1ccc(-c2ccccc2C2Cc3nnccc3CN2)cc1 (stereo not drawn)	72*	.	.	.	20	.
CCCNC(=O)N(C)C[C@H]1Oc2ncc(C3=CCCCC3)cc2C(=O)N([C@@H](C)CO)C[C@@H]1C	.	.	.	.	2[16.7 µM]	.
Cc1noc(C)c1NC(=O)Nc1ccc2c(c1)C(=O)N([C@H](C)CO)C[C@H](C)[C@H](CN(C)S(=O)(=O)c1ccccc1)OCCCC[C@@H](C)O2	-19	.	.	.	-1[16.7 µM]	.
COc1ccccc1-c1cnc2c(c1)C(=O)N([C@H](C)CO)C[C@H](C)[C@@H](CN(C)C(C)=O)O2	.	.	.	.	19[16.7 µM]	.
Cc1ccc(OCCOC(=O)c2c(-c3ccccc3)noc2C)cc1	2	-7	16	0	27	3
O=C(O)C[C@H]1CC[C@@H](NC(=O)c2ccncc2)[C@@H](CO)O1	-1	.	.	.	-21[16.7 µM]	.
O=[N+]([O-])c1ccc(O)c(-c2cc(C(F)(F)F)nc(-c3ccccc3)n2)c1	107*	0	-13	16	60*	14
NC(=O)CC(NC(=O)Cc1ccc(Br)cc1)c1ccc(N2CCCCCCC2)c([N+](=O)[O-])c1 (stereo not drawn)	22	-10	16	5	?	-17
O=C(CNc1cccc2ccccc12)N/N=C/C(Br)=C/c1ccccc1	.	1	31*	0	.	2
Cc1ccc(Cl)cc1N1CCN(C(=O)CSc2nnc3n2C(C)(C)Cc2ccccc2-3)CC1	-16	11	-3	5	76*	.
Nc1ccc2cc3[nH]c4cc(N)ccc4c3nc2c1	90*	5	-19	6	61*	-2
CC(C)C[C@H](NC(=O)c1nc[nH]c1C(=O)NC(c1ccccc1)c1ccccc1)C(=O)OC(C)(C)C	67*	1	-2	5	14	24
C[C@@H]1CN([C@H](C)CO)C(=O)Cc2cc(N(C)C)ccc2O[C@H]1CN(C)Cc1ccc(C(=O)Nc2ccccc2N)cc1	16	.	.	.	10[16.7 µM]	.
O=C(Nc1cccc(F)c1)N1CCCCN2[C@H](C1)[C@H](c1ccc(C#Cc3ccccc3)cc1)[C@@H]2CO	3	.	.	.	.	.
N#C[C@@H]1[C@@H](c2ccc(-c3cccc(F)c3)cc2)[C@H](CO)N1C(=O)NC1CCCC1	89*	.	.	.	3[16.7 µM]	.
Cc1ccc(S(=O)(=O)Nc2ccc3c(c2)C(=O)N([C@@H](C)CO)C[C@H](C)[C@@H](CN(C)Cc2ccc(Cl)c(Cl)c2)OCCCC[C@H](C)O3)cc1	46	.	.	.	32[16.7 µM]	.
CC(C)Cn1c(N)c(C(=O)COC(=O)c2cc3ccccc3cc2O)c(=O)n(C)c1=O	23	4	-3	0	.	7
SMILES	PAX8 inh HTS	Rtt109 Vps75	N-glyco inh	Arrestin-AP2 inh	Env fusion inh	PfHsp90 set2
Cc1nn(C)c(C)c1CN(C)S(=O)(=O)c1ccc(F)cc1	.	-6	0	21	.	2
CNS(=O)(=O)c1cccc(C(=O)OCC(=O)N2CCN(C(=O)c3ccco3)CC2)c1	35	15	0	0	.	10
Cc1ccc(NC2=CC(=O)C(=O)c3ccccc32)c(C)c1	27	-3	-20	-4	58*	-14
Cc1cc(C)c2c(N)c3cccc(C)c3nc2n1	-4	i	104*	9	-196	5
Cc1[nH]oc(=O)c1N=Nc1ccccc1	16	6	6	-6	-2	-35
Cc1nc(N2CCN(c3ccccc3)CC2)nc2c1C(=O)CC(c1ccccc1)C2 (stereo not drawn)	.	-3	-5	2	64*	-25
C[C@@H]1CCCCO[C@@H](CN(C)Cc2ccc(C(F)(F)F)cc2)[C@H](C)CN([C@H](C)CO)C(=O)c2cc(NC(=O)Nc3ccccc3)ccc2O1	78*	.	.	.	?	.
C[C@H](NC(=O)C[C@@H]1C[C@@H]2c3cc(NC(=O)Nc4ccc(C(F)(F)F)cc4)ccc3O[C@@H]2[C@@H](CO)O1)c1ccccc1	107*	.	.	.	81*[16.7 µM]	.
CCOc1ccc(N2C(=O)CSC2c2ccncc2)cc1 (stereo not drawn)	.	63*	-1	-1	-27	.
COc1cc(C(=O)NCC2CCCO2)ccc1OCc1ccc(Cl)cc1Cl (stereo not drawn)	-1	2	-3	-8	67*	-18
CC(C)NC(=O)C1(C)CN(S(C)(=O)=O)CC(=O)N1CCc1ccccc1F (stereo not drawn)	2	.	.	.	-12	.
C[C@@H]1CCCCO[C@H](CN(C)Cc2ccc(C(F)(F)F)cc2)[C@@H](C)CN([C@H](C)CO)C(=O)c2cc(NC(=O)Nc3ccccc3)ccc2O1	20	.	.	.	-12[16.7 µM]	.
COc1ccc2cc3c(N)nn(C(=O)Cc4c[nH]c5ccccc45)c3nc2c1	8	0	-14	44	90*	-1
CCCNC(=O)N1C[C@@H]2[C@H](c3ccccc31)[C@@H](CO)N2CC1CCCCC1	-24	.	.	.	.	.
CO[C@@H]1CN(C)C(=O)c2ccc(NS(C)(=O)=O)cc2OC[C@H](C)N(CC2CCCCC2)C[C@H]1C	.	.	.	.	-1[16.7 µM]	.
O=C(Nc1ncccc1O)c1ccc(S(=O)(=O)Nc2ccccc2)cc1	53	2	129*	5	.	-3
O=C(NCCCN1CCOCC1)[C@@H]1[C@@H](CO)[C@@H]2Cn3c(cccc3=O)[C@H]1N2C(=O)C1CCCC1	8	.	.	.	.	.
CC(C)NC(=O)N(C)C[C@H]1Oc2cc(C#CCN(C)C)ccc2S(=O)(=O)N([C@@H](C)CO)C[C@@H]1C	.	.	.	.	-34[16.7 µM]	.
Cc1noc(C)c1S(=O)(=O)Nc1ccc2c(c1)C(=O)N([C@H](C)CO)C[C@@H](C)[C@H](CN(C)C(=O)Nc1ccc(F)cc1)OCCCC[C@H](C)O2	5	.	.	.	-70[16.7 µM]	.
CNC(=O)C[C@H]1CC[C@@H]2[C@H](COc3ccc(NC(=O)c4ccc(OC)cc4)cc3C(=O)N2C)O1	-15	.	.	.	-6[16.7 µM]	.
CSCCC(NS(=O)(=O)c1ccc2c(c1)OCCO2)C(=O)N(C)Cc1ccc(C)cc1 (stereo not drawn)	16	10	-3	-9	19	-26

Source: PubChem BioAssay
